From PubChem BioAssay
GASC-1 inh = human JMJD2C demethylase inhibition. GST-JMJD2C(1-420) H3K9me3 demethylation, DELFIA europium. inhibition, % at 2.35 µM. 330,000 compounds, 0.069% hits. AID 2099;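 active means more than half of a compound's replicate wells show inhibition beyond 50%, single wells judged on their own value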;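 further: signal counts dimethyl H3K9 product captured on neutravidin plate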
GalR3 antagonist = blocks the human galanin receptor 3; AID 651719; inhibition, % at 3 µM; HEK293 GalR3-CNG cAMP membrane potential fluorescence; galR3 body fused to GalR1 C-terminus; 360,000 compounds, 0.44% hits; O60755;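 active means inhibition above the screen-wide average plus 3 SD, cut at about 13% in these data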;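 further: forskolin and galanin both at EC90 stimulate the cells; cAMP rise reported by CNG channel membrane potential dye signal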
NR2E3 ag-1 = activates human photoreceptor nuclear receptor NR2E3. AID 2300. 320,000 compounds, 0.12% hits. GST-NR2E3/biotin-RetCOR TR-FRET, 1536-well. Q9Y5X4. inhibition of corepressor binding, % at 4.78 µM;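 active means percent inhibition above the cutoff of mean plus 3 SD of all tested compounds, set per screening campaign, cut at about 20% in these data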
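system = GST-tagged NR2E3 plus biotinylated RetCOR corepressor | input = 1.35 nM GST-NR2E3 | also added = 7 nM biotin-RetCOR | schedule = 5 h incubation at 4 °C | measured by = TR-FRET with europium anti-GST and streptavidin-D2, 340 nm excitation | read-out = percent loss of FRET ratio relative to control wells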
697 NFkB inh = inhibitors of the PMA/ionomycin-induced NF-kB reporter in 697 B cells | 697 B-cell NF-kB luciferase reporter, 16 h | inhibition, % at 4 µM | 330,000 compounds, 0.33% hits; in the data active means inhibition above about 35%
Jurkat NFkB inh = lowers PMA/ionomycin-induced NF-kB signal in Jurkat cells. PMA/ionomycin-induced NF-kB luciferase reporter, luminescence. inhibition, % at 4 µM. 330,000 compounds, 0.53% hits. AID 435003; in the data active means inhibition above about 50%
NR2E3 ag-2 = activates human NR2E3 receptor; Q9Y5X4; CHO-S Gal4-NCOR/VP16-NR2E3 two-hybrid, luciferase; inhibition of corepressor binding, % at 3.98 µM; 360,000 compounds, 0.35% hits;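 active means inhibition above the mean of all tested compounds plus 3 SD, cut at about 70% in these data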;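 further: higher means lower luciferase signal from less NR2E3 corepressor binding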
NR2E3 ag confirm = NR2E3 (human) agonism, confirmation. shares compounds with NR2E3 ag-1. cell-free NR2E3 corepressor release, TR-FRET, 5 h. activation (reported as inhibition), % at 3.98 µM. 360 compounds, 39% hits. AID 2379; in the data active means activation above about 20%
PPARg-NCOR2 ag = PPARg-NCOR2 interaction agonism, NR2E3 counter-screen. 360 compounds, 45% hits. TR-FRET PPARg-NCOR2 coregulator interaction, biochemical. AID 504787. inhibition, % at 3.98 µM. shares compounds with NR2E3 ag-1; in the data active means inhibition above about 20%
Of the large screens only hits and unclear results are named; the others gave an inactive call (follow-up assays come after a bar, where shown); ! = not active in a repeat. This is a sample that favours compounds with a hit; in the whole collection about 1.5% have one here.

CS(=O)(=O)Nc1ccc(-c2n[nH]c(=S)n2-c2ccccc2)cc1	NR2E3 ag-1 27 | NR2E3 ag confirm inactive | PPARg-NCOR2 ag inactive
CSCCC(NS(=O)(=O)c1ccccc1F)C(=O)N1CCCCCCC1 (stereo not drawn)	none
Cc1ccc(-n2c(=S)[nH]c3c(oc4ccccc43)c2=O)cc1	NR2E3 ag-1 20 | NR2E3 ag confirm 43 | PPARg-NCOR2 ag 34
Cc1ccc(C2C(C(=O)c3cc4ccccc4o3)=C(O)C(=O)N2c2cc(C)on2)cc1 (stereo not drawn)	NR2E3 ag-1 23 | NR2E3 ag confirm 28 | PPARg-NCOR2 ag 35
O=C1CCc2cc(S(=O)(=O)NC3CCCCC3)ccc2N1	none
CC(C)NC(=O)N1Cc2cc(C(=O)NC3CCCC3)nc(-c3cccc(-c4cccnc4)c3)c2[C@@H]1CCO	none (no result: GASC-1 inh, NR2E3 ag-1, 697 NFkB inh, Jurkat NFkB inh)
O=C(O)c1ccc(N/N=C/c2cccc(F)c2)cc1	none
Cc1cccc2nc(-c3ccccc3)c(-c3ccc(CN4CCC(n5cc(-c6ccccc6)[nH]c5=O)CC4)cc3)nc12	none (no result: GASC-1 inh, NR2E3 ag-1, 697 NFkB inh, Jurkat NFkB inh, NR2E3 ag-2)
O=C1CCCC2=C1C(c1ccc(OS(=O)(=O)c3ccc(Cl)cc3)cc1)C1=C(CCCC1=O)O2	GASC-1 inh 57
Cc1cc(N2C(=O)C(O)=C(C(=O)c3cc4ccccc4o3)C2c2cccs2)no1 (stereo not drawn)	NR2E3 ag-1 24 | NR2E3 ag confirm 31 | PPARg-NCOR2 ag 34
Oc1c(Br)cc(Br)cc1/C=N/NC(=S)N[C@H]1CC2C=CC1C2 (stereo partly drawn)	none
NC(=O)COC(=O)c1ccccc1OCc1ccccc1Cl	none
CN1CCN(NC(=O)c2cc(-c3ccc(Br)s3)nc3ccccc23)CC1	NR2E3 ag-1 26 | NR2E3 ag confirm inactive | PPARg-NCOR2 ag 20
Nc1ncnc2c1ncn2C1C=C(CO)C(O)C1O (stereo not drawn)	NR2E3 ag-2 74 (no result: GASC-1 inh, GalR3 antagonist, NR2E3 ag-1, 697 NFkB inh, Jurkat NFkB inh)
N#Cc1c(-c2ccco2)c2c([nH]c1=S)CCCC2	NR2E3 ag-1 39 | NR2E3 ag confirm inactive | PPARg-NCOR2 ag 23
COc1ccc(CNC(=O)CSc2nnnn2Cc2ccccc2)cc1	GASC-1 inh 52
CCOc1cccc(/C=N/NC(=O)c2ccc3c(c2)OCCO3)c1O	none
O=c1c2oc3ccccc3c2[nH]c(=S)n1-c1ccccc1	NR2E3 ag-1 50 | NR2E3 ag confirm 45 | PPARg-NCOR2 ag 45
Cc1ccc(C)n1-c1ccc(C(=O)O)cc1	NR2E3 ag-1 23 (no result: GalR3 antagonist, NR2E3 ag-2) | NR2E3 ag confirm inactive | PPARg-NCOR2 ag inactive
COc1ccc(C(=O)C=Cc2ccc(OCc3ccccc3)c(OC)c2)cc1OC	none (no result: GASC-1 inh, NR2E3 ag-1, 697 NFkB inh, Jurkat NFkB inh)
CCn1c(N2CCN(C(=S)Nc3ccc(OC)cc3)CC2)nc2ccccc21	none
COc1ccc(-c2oc(=O)c3cc(OC)c(OC)cc3c2/C=C/c2ccc(OC(C)=O)cc2)cc1	none (no result: GASC-1 inh, NR2E3 ag-1)
CC(C)(C)OC(=O)NCCCCCNC(=O)c1nc[nH]c1C(=O)NCc1ccc(CNC(=O)OC(C)(C)C)cc1	NR2E3 ag-2 79 (no result: NR2E3 ag-1)
COc1ccc(NC(=O)c2cc(C3CCCCN3S(=O)(=O)Cc3ccccc3)on2)c(C)c1 (stereo not drawn)	none (no result: GASC-1 inh, NR2E3 ag-1, 697 NFkB inh, Jurkat NFkB inh)
Oc1ccc(N=Nc2ccc(Br)cc2)c(O)c1	none
Cn1c2ccccc2c(=O)n2c(=O)c3ccccc3cc12	NR2E3 ag-1 29 (no result: GalR3 antagonist, NR2E3 ag-2)
CC(C)Cc1c2c([nH]c(=S)c1C#N)CCCC2	NR2E3 ag-1 38 | NR2E3 ag confirm 34 | PPARg-NCOR2 ag 36
CC(C)CCNC(=O)[C@@H](Cc1ccccc1)NC(=O)[C@H]1O[C@@H](n2ccc(=O)[nH]c2=O)[C@H](O)[C@@H]1O	none (no result: GASC-1 inh, NR2E3 ag-1, 697 NFkB inh, Jurkat NFkB inh, NR2E3 ag-2)
COc1ccc(S(=O)(=O)Nc2ccc(-c3ccc4nnc(C)n4n3)cc2)c(OC)c1	none
Cc1ccc(NC2=C/C(=N\S(=O)(=O)c3cccs3)c3ccccc3C2=O)c(C)c1	NR2E3 ag-2 108 (no result: GalR3 antagonist)
Cc1cc(N2C(=O)C(O)=C(C(=O)c3ccco3)C2c2ccccc2F)no1 (stereo not drawn)	NR2E3 ag-1 28 | NR2E3 ag confirm inactive | PPARg-NCOR2 ag inactive
CC1(C(=O)NC2CCN(Cc3ccccc3)CC2)CCN1Cc1ccc2ccccc2c1 (stereo not drawn)	none (no result: GASC-1 inh, NR2E3 ag-1, 697 NFkB inh, Jurkat NFkB inh)
Nc1[nH]c(=O)nc(Nc2ccccc2)c1N=O	none
O=C(O)c1ccc2c(c1)C(=O)N(CCC1=CCCCC1)C2=O	GASC-1 inh 101
NC(=O)c1ccc(N=C2C(=O)Nc3ccc([N+](=O)[O-])cc32)cc1	GalR3 antagonist 13
COc1ccc(OC)c(N=c2oc3cc(O)ccc3cc2C(N)=O)c1	GASC-1 inh inconclusive
O=[N+]([O-])c1ccc(/C=N\NS(=O)(=O)c2ccc(F)cc2)o1	none
CCOc1cccc(C2C(C(=O)c3ccc(C)o3)=C(O)C(=O)N2CCCn2ccnc2)c1 (stereo not drawn)	NR2E3 ag-1 24 | NR2E3 ag confirm 29 | PPARg-NCOR2 ag 28
C=CCOc1ccc(C2C(C(=O)c3ccc(C)o3)=C(O)C(=O)N2Cc2cccnc2)cc1 (stereo not drawn)	NR2E3 ag-1 20 | NR2E3 ag confirm inactive | PPARg-NCOR2 ag inactive
Cc1cccc(-c2nc(=S)c3c(n2Cc2ccco2)CCCC3)c1	NR2E3 ag-1 28 | NR2E3 ag confirm inactive | PPARg-NCOR2 ag inactive
CCOc1cccc(C2C(C(=O)c3ccc(C)o3)=C(O)C(=O)N2Cc2ccncc2)c1 (stereo not drawn)	NR2E3 ag-1 26 | NR2E3 ag confirm inactive | PPARg-NCOR2 ag inactive
CCN(CC)S(=O)(=O)c1ccc(N2CCOCC2)c(NS(=O)(=O)c2ccc(C(C)C)cc2)c1	none
C/C(=N\NC(=O)c1cc(C)nc2ccccc12)c1ccncc1	none
CCc1nnc(N/N=C/c2cc(Br)c(O)cc2O)n1N	GASC-1 inh 58
Cc1cccc(OCc2nnc(SCC(=O)Nc3ccc(N4CCOCC4)cc3)o2)c1	none
COc1cc2c(cc1OC)CN1CCc3cc(OC)c(OC)cc3C1C2 (stereo not drawn)	none (no result: GASC-1 inh, NR2E3 ag-1, 697 NFkB inh, Jurkat NFkB inh)
Cc1cccc(-n2c(=S)[nH]c3c(oc4ccccc43)c2=O)c1	NR2E3 ag-1 37 (no result: 697 NFkB inh, Jurkat NFkB inh) | NR2E3 ag confirm 35 | PPARg-NCOR2 ag 25
Cc1ccc(NC(=O)CNC(=O)c2ccc(Oc3ccccc3)cc2)nc1	none
CCCCCCCCCCCCCCCC[n+]1ccccc1	none (no result: GASC-1 inh, NR2E3 ag-1, 697 NFkB inh, Jurkat NFkB inh)
O=C(CSC(=S)N1CCCC1)c1cc(Br)cc(Br)c1O	GASC-1 inh 58 (no result: NR2E3 ag-2)
Cc1cc(/C=C2\SC(=S)N(Cc3ccco3)C2=O)c(C)n1-c1cccnc1	none (no result: NR2E3 ag-1, 697 NFkB inh, Jurkat NFkB inh)
